# From ChEMBL document CHEMBL3826892, “Second-Generation Phenylthiazole Antibiotics with Enhanced Pharmacokinetic Properties” (J Med Chem, 2016)
# Key:
# [1] = tested on: Staphylococcus aureus; test: Antimicrobial activity against methicillin-resistant Staphylococcus aureus RCMB 2658 clinical isolate after 20 hrs by broth microdilution method; format: functional; conditions: RCMB 2658, 20 h
# Summary of the method: (§1)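 CLSI broth microdilution in cation-adjusted Mueller Hinton broth. Compounds were serially diluted in triplicate and plates held at 37 °C for 20 h. MIC was taken by eye as the lowest concentration with no visible growth, and the average of the triplicate determinations is reported.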
# [2] = Aqueous solubility of the compound in PBS after 2 hrs by turbidity assay; format: physicochemical
# Summary of the method: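 Serial dilutions were made […] and diluted 100-fold into PBS. After 2 h, turbidity was read at 540 nm with pre-addition background subtracted. Turbidity was taken as absorbance > blank mean + 3 SD. Solubility limit is the highest concentration with no turbidity.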
# [3] = Apparent permeability across apical to basolateral side in human Caco2 cells at pH 6.5 after 2 hrs by LC/MS/MS analysis; format: ADME, cell-based; conditions: Caco-2, pH 6.5
# Summary of the method: (§2)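 Caco-2 cells were grown and differentiated for 3 weeks, fed every 2 days. Compound was added to the apical or basolateral side and measured on the opposite side after 2 h by LC/MS/MS. Apical buffer was pH 6.5 transport buffer (glucose, 10 mM HEPES, HBSS) with 100 μM Lucifer yellow; basolateral buffer was pH 7.4. Lucifer yellow fluorescence checked monolayer integrity. Papp = (dQ/dt)/C₀A; efflux ratio = Papp(B→A)/Papp(A→B).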
# [4] = Efflux ratio of apparent permeability from basolateral to apical side over apical to basolateral side in human Caco2 cells after 2 hrs by LC/MS/MS analysis; format: ADME, cell-based; conditions: Caco-2; summary of the method: as §2
# [5] = Apparent permeability across basolateral to apical side in human Caco2 cells at pH 7.4 after 2 hrs by LC/MS/MS analysis; conditions: Caco-2, pH 7.4
# [6] = tested on: Staphylococcus aureus; test: Antimicrobial activity against vancomycin-resistant Staphylococcus aureus 10 clinical isolate after 20 hrs by broth microdilution method; format: functional; conditions: isolate 10, 20 h; summary of the method: as §1
# [7] = tested on: Enterococcus faecium; test: Antimicrobial activity against vancomycin-resistant Enterococcus faecium ATCC 700221 after 20 hrs by broth microdilution method; format: functional; conditions: ATCC 700221, 20 h; summary of the method: as §1
# [8] = tested on: Staphylococcus aureus; test: Bactericidal activity against methicillin-sensitive Staphylococcus aureus NRS72 clinical isolate after 20 hrs by broth microdilution method; format: functional; conditions: NRS72, 20 h
# [9] = tested on: Staphylococcus aureus; test: Bactericidal activity against methicillin-resistant Staphylococcus aureus NRS119 clinical isolate after 20 hrs by broth microdilution method; format: functional; conditions: NRS119, 20 h
# [10] = tested on: Staphylococcus aureus; test: Bactericidal activity against methicillin-resistant Staphylococcus aureus USA400 NRS123 clinical isolate after 20 hrs by broth microdilution method; format: functional; conditions: USA400 NRS123, 20 h
# [11] = tested on: Staphylococcus aureus; test: Bactericidal activity against methicillin-resistant Staphylococcus aureus USA100 NRS382 clinical isolate after 20 hrs by broth microdilution method; format: functional; conditions: USA100 NRS382, 20 h
# [12] = tested on: Staphylococcus aureus; test: Bactericidal activity against methicillin-resistant Staphylococcus aureus USA200 NRS383 clinical isolate after 20 hrs by broth microdilution method; format: functional; conditions: USA200 NRS383, 20 h
# [13] = tested on: Staphylococcus aureus; test: Bactericidal activity against methicillin-resistant Staphylococcus aureus USA300 NRS384 clinical isolate after 20 hrs by broth microdilution method; format: functional; conditions: USA300 NRS384, 20 h
# [14] = tested on: Staphylococcus aureus; test: Bactericidal activity against vancomycin-resistant Staphylococcus aureus 10 clinical isolate after 20 hrs by broth microdilution method; format: functional; conditions: isolate 10, 20 h
# [15] = tested on: Enterococcus faecium; test: Bactericidal activity against vancomycin-resistant Enterococcus faecium ATCC 700221 after 20 hrs by broth microdilution method; format: functional; conditions: ATCC 700221, 20 h
# [16] = tested on: Staphylococcus aureus; test: Bactericidal activity against methicillin-resistant Staphylococcus aureus USA300 assessed as time required to reduce bacterial inoculum to zero colony forming units at 3 times MIC by time kill assay; format: functional
# Summary of the method: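 Samples taken at 2, 4, 6, 8, 10, 12 and 24 h were serially diluted in PBS and plated on trypticase soy agar. Viable CFU/mL were counted after at least 16 h at 37 °C.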
# [17] = tested on: Staphylococcus aureus; test: Antimicrobial activity against methicillin-sensitive Staphylococcus aureus NRS72 clinical isolate after 20 hrs by broth microdilution method; format: functional; conditions: NRS72, 20 h; summary of the method: as §1
# [18] = tested on: Staphylococcus aureus; test: Antimicrobial activity against methicillin-resistant Staphylococcus aureus NRS119 clinical isolate after 20 hrs by broth microdilution method; format: functional; conditions: NRS119, 20 h; summary of the method: as §1
# [19] = tested on: Staphylococcus aureus; test: Antimicrobial activity against methicillin-resistant Staphylococcus aureus USA400 NRS123 clinical isolate after 20 hrs by broth microdilution method; format: functional; conditions: USA400 NRS123, 20 h; summary of the method: as §1
# [20] = tested on: Staphylococcus aureus; test: Antimicrobial activity against methicillin-resistant Staphylococcus aureus USA100 NRS382 clinical isolate after 20 hrs by broth microdilution method; format: functional; conditions: USA100 NRS382, 20 h; summary of the method: as §1
# [21] = tested on: Staphylococcus aureus; test: Antimicrobial activity against methicillin-resistant Staphylococcus aureus USA200 NRS383 clinical isolate after 20 hrs by broth microdilution method; format: functional; conditions: USA200 NRS383, 20 h; summary of the method: as §1
# [22] = tested on: Staphylococcus aureus; test: Antimicrobial activity against methicillin-resistant Staphylococcus aureus USA300 NRS384 clinical isolate after 20 hrs by broth microdilution method; format: functional; conditions: USA300 NRS384, 20 h; summary of the method: as §1
smiles,measurement,setting,value
CCCCc1ccc(-c2nc(C)c(-c3ccnc(NC(N)=S)n3)s2)cc1,MIC,[1],> 25 µg/mL
Cc1nc(-c2ccc(C3=CCC(C)C3)cc2)sc1-c1ccnc(N)n1 (stereo not drawn),MIC,[1],3.8 µg/mL
Cc1nc(-c2ccc(C=C3CCCC3)cc2)sc1-c1ccnc(N)n1,MIC,[1],1.17 µg/mL
CCCCc1ccc(-c2nc(C)c(-c3ccnc(NC(=N)N(C)C)n3)s2)cc1,MIC,[1],0.78 µg/mL
same,solubility kinetic at 2 h,[2],53 µM
CCCCc1ccc(-c2nc(C)c(C(=O)/C=C/N(C)C)s2)cc1,MIC,[1],> 25 µg/mL
CCCCc1ccc(-c2nc(C)c(-c3ccnc(-n4cccn4)n3)s2)cc1,MIC,[1],> 25 µg/mL
CCCCc1ccc(-c2nc(C)c(-c3ccnc(N)n3)s2)cc1,MIC,[1],3.12 µg/mL
same,solubility kinetic at 2 h,[2],42 µM
same,Papp A→B at 2 h,[3],14.9 ×10⁻⁶ cm/s
same,efflux ratio at 2 h,[4],1.1
same,Papp B→A at 2 h,[5],17 ×10⁻⁶ cm/s
Cc1nc(-c2ccc(-c3ccco3)cc2)sc1-c1ccnc(N)n1,MIC,[1],8.7 µg/mL
same,solubility kinetic at 2 h,[2],14 µM
Cc1nc(-c2ccc(/C3=C/CCCCCC3)cc2)sc1-c1ccnc(N)n1,MIC,[1],5.6 µg/mL
Cc1nc(-c2ccc(C3=CCCC3)cc2)sc1-c1ccnc(N)n1,MIC,[1],3.12 µg/mL
same,solubility kinetic at 2 h,[2],35 µM
Cc1nc(-c2ccc(/C=C/C3CCCC3)cc2)sc1-c1ccnc(N)n1,MIC,[1],3.12 µg/mL
Cc1nc(-c2ccc(-c3ccoc3)cc2)sc1-c1ccnc(N)n1,MIC,[1],7.8 µg/mL
same,solubility kinetic at 2 h,[2],13 µM
Cc1nc(-c2ccc(I)cc2)sc1-c1ccnc(N)n1,MIC,[1],> 25 µg/mL
CN[C@@H](CC(C)C)C(=O)N[C@H]1C(=O)N[C@@H](CC(N)=O)C(=O)N[C@H]2C(=O)N[C@H]3C(=O)N[C@H](C(=O)N[C@@H](C(=O)O)c4cc(O)cc(O)c4-c4cc3ccc4O)[C@H](O)c3ccc(c(Cl)c3)Oc3cc2cc(c3O[C@H]2O[C@@H](CO)[C@H](O)[C@@H](O)[C@@H]2O[C@@H]2C[C@@](C)(N)[C@@H](O)[C@@H](C)O2)Oc2ccc(cc2Cl)[C@H]1O,MIC,[6],> 64 µg/mL
same,MIC,[7],> 64 µg/mL
same,MBC,[8],2 µg/mL
same,MBC,[9],1 µg/mL
same,MBC,[10],1 µg/mL
same,MBC,[11],1 µg/mL
same,MBC,[12],1 µg/mL
same,MBC,[13],1 µg/mL
same,MBC,[14],> 64 µg/mL
same,MBC,[15],> 64 µg/mL
same,Time,[16],24 h
CC(=O)NC[C@H]1CN(c2ccc(N3CCOCC3)c(F)c2)C(=O)O1 [LINEZOLID],MIC,[17],1 µg/mL
same,MIC,[18],32 µg/mL
same,MIC,[19],1 µg/mL
same,MIC,[20],1 µg/mL
same,MIC,[21],1 µg/mL
same,MIC,[22],1 µg/mL
same,MIC,[6],1 µg/mL
same,MIC,[7],1 µg/mL
same,MBC,[8],2 µg/mL
same,MBC,[9],> 64 µg/mL
same,MBC,[10],16 µg/mL
same,MBC,[11],8 µg/mL
same,MBC,[12],32 µg/mL
same,MBC,[13],4 µg/mL
same,MBC,[14],2 µg/mL
same,MBC,[15],32 µg/mL
